Measurements as given in ChEMBL document CHEMBL5154895, “Mechanistic Studies and In Vivo Efficacy of an Oxadiazole-Containing Antibiotic” (J Med Chem, 2022).
The source made the active and inactive calls.

Legend:
[1] = tested on: Streptococcus pneumoniae; assay: Antibacterial activity against cephalosporin-resistant Streptococcus pneumoniae ATCC 51916 assessed as inhibition of bacterial growth incubated for 18 to 20 hrs by broth microdilution method; assay type: functional; details: time 18-20 hrs
How it was run: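 Broth microdilution per CLSI. S. pneumoniae was diluted to about 5×10^5 CFU/mL in TSB and incubated with serial dilutions of agent at 37 °C for 18–20 h under 5% CO2. MIC was read visually as the lowest concentration completely inhibiting growth.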

[2] = tested on: Staphylococcus aureus; assay: Antibacterial activity against Staphylococcus aureus MRSA ATCC 33592 assessed as inhibition of bacterial growth incubated for 18 to 20 hrs by broth microdilution method; assay type: functional; details: time 18-20 hrs
How it was run: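 Broth microdilution per CLSI. Inoculum at 0.5 McFarland, diluted in cation-adjusted Mueller Hinton broth to about 5 × 10^5 CFU/mL. Serial compound dilutions incubated aerobically at 37° C for 18–20 hours. MIC taken as the lowest concentration completely inhibiting visible growth.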

[3] = tested on: Staphylococcus aureus; assay: Antibacterial activity against vancomycin-resistant Staphylococcus aureus 12 assessed as inhibition of bacterial growth incubated for 18 to 20 hrs by broth microdilution method; assay type: functional; details: time 18-20 hrs
How it was run: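 Broth microdilution per CLSI. Inoculum was set to 0.5 McFarland and diluted in CAMHB to about 5×10^5 CFU/mL. Serial dilutions of agent were incubated aerobically at 37 °C for 18–20 h. MIC was read visually as the lowest concentration with complete growth inhibition.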

[4] = tested on: Staphylococcus aureus; assay: Downregulation of LipA protein expression in Staphylococcus aureus assessed as log2 of fold change in protein level measured after 2 hrs by LC-MS/MS analysis relative to control; assay type: functional
How it was run: (§1)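 S. aureus ATCC 25923 at OD600 0.6 was treated with compound or DMSO for 2 h at 37 °C, normalised to OD600 1.1, and washed in PBS. Cells were pressure-lysed in 100 mM ammonium bicarbonate, then acetone-precipitated, reduced with DTT, alkylated with iodoacetamide, and digested with trypsin/Lys-C. Peptides were desalted and run on LC-MS/MS. Label-free quantitation used proteins present in all 3 samples, filtered at p<0.05 against DMSO.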

[5] = tested on: Staphylococcus aureus; assay: Downregulation of SarR protein expression in Staphylococcus aureus assessed as log2 of fold change in protein level measured after 2 hrs by LC-MS/MS analysis relative to control; assay type: functional; how it was run: as §1
[6] = tested on: Staphylococcus aureus; assay: Upregulation of Bsh protein expression in Staphylococcus aureus assessed as log2 of fold change in protein level measured after 2 hrs by LC-MS/MS analysis relative to control; assay type: functional
How it was run: (§2)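 S. aureus ATCC 25923 at OD600 0.6 exposed to compound or DMSO control for 2 h at 37°C, normalized to OD600 1.1 and PBS-washed. Cells were pressure-cycling lysed in 100 mM ammonium bicarbonate, and 50 μg protein was acetone-precipitated, reduced and alkylated, then Trypsin/Lys-C digested and C18-desalted. About 1 μg peptides went to LC-MS/MS. Label-free quantitation kept proteins present in all 3 samples, filtered at p <0.05.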

[7] = tested on: Staphylococcus aureus; assay: Upregulation of MecA protein expression in Staphylococcus aureus assessed as log2 of fold change in protein level measured after 2 hrs by LC-MS/MS analysis relative to control; assay type: functional; how it was run: as §2
[8] = tested on: Mus musculus; assay: Acceleration of wound healing in methicillin-resistant Staphylococcus aureus USA300 infected in Balb/c mouse model assessed as reduction in pro-inflammatory cytokines level in skin wounds administered topically twice daily 2 days post infection and measured after 5 days post compound treatment; assay type: functional, organism-based; details: time 5.0 day
How it was run: (§3)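 Mice had two 6-mm dorsal excisional wounds, each infected with 20 μL of 4.2×10^9 CFU/mL MRSA USA300 and covered with Tegaderm. Treatment began 2 days after infection (n=5 per group): 2% compound in petroleum jelly applied topically twice daily for 5 days. Right-wound homogenates in PBS were centrifuged, supernatants pooled per group, and protein normalised by BCA. Cytokines were measured by mouse cytokine array (pg/mL).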

[9] = tested on: Mus musculus; assay: Acceleration of wound healing in methicillin-resistant Staphylococcus aureus USA300 infected Balb/c mouse model assessed as reduction in MCP-1 protein level in skin wounds administered topically twice daily 2 days post infection and measured after 5 days post compound treatment; assay type: functional, organism-based; details: time 5.0 day; how it was run: as §3
[10] = tested on: Staphylococcus aureus; assay: Downregulation of aureolysin protein expression in Staphylococcus aureus measured after 2 hrs by LC-MS/MS analysis; assay type: functional; how it was run: as §1
[11] = Toxicity in Balb/c mouse infected with methicillin-resistant Staphylococcus aureus USA300 assessed as necrosis administered topically twice daily 2 days post infection and measured after 5 days post compound treatment by H and E staining based histopathological analysis; details: in vivo, topical_or_ocular, 120 h, time 5 day
How it was run: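 MRSA USA300-infected punch wounds in mice, n=5. Topical 2% agent or petroleum jelly vehicle twice daily from day 2 for 5 days. The left wound was formalin-fixed, cut into 4-μm sections and H&E-stained. Whole slides were scanned and assessed by a board-certified veterinary pathologist for necrosis, inflammation, haemorrhage and related features.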

[12] = tested on: Staphylococcus aureus; assay: Upregulation of thiol reductase thioredoxin expression in Staphylococcus aureus measured after 2 hrs by LC-MS/MS analysis; assay type: functional; how it was run: as §2
[13] = tested on: Staphylococcus aureus; assay: Upregulation of Cro/CI family transcriptional regulator expression in Staphylococcus aureus measured after 2 hrs by LC-MS/MS analysis; assay type: functional; how it was run: as §2
[14] = tested on: Staphylococcus aureus; assay: Upregulation of CHAP domain-containing protein expression in Staphylococcus aureus measured after 2 hrs by LC-MS/MS analysis; assay type: functional; how it was run: as §2
[15] = tested on: Staphylococcus aureus; assay: Upregulation of heme uptake system protein IsdE expression in Staphylococcus aureus measured after 2 hrs by LC-MS/MS analysis; assay type: functional; how it was run: as §2
[16] = tested on: Staphylococcus aureus; assay: Upregulation of siderophore biosynthesis protein SbnC expression in Staphylococcus aureus measured after 2 hrs by LC-MS/MS analysis; assay type: functional; how it was run: as §2
[17] = tested on: Staphylococcus aureus; assay: Upregulation of dihydroxyacetone kinase subunit L expression in Staphylococcus aureus measured after 2 hrs by LC-MS/MS analysis; assay type: functional; how it was run: as §2
[18] = tested on: Staphylococcus aureus; assay: Upregulation of 30S ribosomal protein S20 expression in Staphylococcus aureus measured after 2 hrs by LC-MS/MS analysis; assay type: functional; how it was run: as §2
[19] = tested on: Staphylococcus aureus; assay: Downregulation of glycero-phosphodiester phosphodiesterase protein expression in Staphylococcus aureus measured after 2 hrs by LC-MS/MS analysis; assay type: functional; how it was run: as §1
[20] = tested on: Staphylococcus aureus; assay: Downregulation of oxidoreductase protein expression in Staphylococcus aureus measured after 2 hrs by LC-MS/MS analysis; assay type: functional; how it was run: as §2
[21] = tested on: Staphylococcus aureus; assay: Downregulation of molybdenum ABC transporter ATP-binding protein expression in Staphylococcus aureus measured after 2 hrs by LC-MS/MS analysis; assay type: functional; how it was run: as §2
[22] = tested on: Staphylococcus aureus; assay: Downregulation of sodium ABC transporter permease protein expression in Staphylococcus aureus measured after 2 hrs by LC-MS/MS analysis; assay type: functional; how it was run: as §2
[23] = tested on: Staphylococcus aureus; assay: Downregulation of type VII secretion protein EsaB protein expression in Staphylococcus aureus measured after 2 hrs by LC-MS/MS analysis; assay type: functional; how it was run: as §2
[24] = tested on: Staphylococcus aureus; assay: Downregulation of hydrolase protein expression in Staphylococcus aureus measured after 2 hrs by LC-MS/MS analysis; assay type: functional; how it was run: as §1
[25] = tested on: Staphylococcus aureus; assay: Downregulation of site-specific integrase protein expression in Staphylococcus aureus measured after 2 hrs by LC-MS/MS analysis; assay type: functional; how it was run: as §2
[26] = tested on: Staphylococcus aureus; assay: Downregulation of holo-ACP synthase protein expression in Staphylococcus aureus measured after 2 hrs by LC-MS/MS analysis; assay type: functional; how it was run: as §1
[27] = tested on: Staphylococcus aureus; assay: Downregulation of peptide ABC transporter permease protein expression in Staphylococcus aureus measured after 2 hrs by LC-MS/MS analysis; assay type: functional; how it was run: as §2

CC1CC(C)CN(S(=O)(=O)c2ccc(C(=O)Nc3nnc(-c4ccc(C(F)(F)F)cc4)o3)cc2)C1 (configuration not stated)
active: Activity [8] | Activity [9] | Activity [10] | Activity [12] | Activity [13] | Activity [14] | Activity [15] | Activity [16] | Activity [17] | Activity [18] | Activity [19] | Activity [20] | Activity [21] | Activity [22] | Activity [23] | Activity [24] | Activity [25] | Activity [26] | Activity [27]
0.06 µg/mL: MIC [1]
3.6: log2FC [6]
Toxic: Activity [11]
-2: log2FC [4] | log2FC [5]
2: log2FC [7]
0.25 µg/mL: MIC [2] | MIC [3]
